Data from ChEMBL document CHEMBL1139850, “Hypoxia-selective antitumor agents: norsesterterpene peroxides from the marine sponge Diacarnus levii preferentially suppress the growth of tumor cells under hypoxic conditions” (J Nat Prod, 2007).
The source made the active and inactive calls. The calls are words filed in the database; no cut-off is given here.

Assays:
[1] = tested on: PC-3; assay: Antiproliferative activity against human PC3 cells under hypoxic condition; assay type: functional, cell-based
Procedure, shortened: (§1)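 Human prostate (DU145, PC-3) and breast (MCF-7, MDA-MB-231, T47D) carcinoma cells were grown in DMEM/F12 with 10% FCS and Pen/Strep. They were seeded at 30,000 cells/well and left overnight. Compound was added with DMSO up to 0.6% final, and plates went 48 h at 37 °C, hypoxic (1% O2:5% CO2:94% N2) or normoxic (5% CO2:95% air). Read-out was neutral red, A540 corrected at 630 nm, in quadruplicate.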

[2] = tested on: MCF7; assay: Antiproliferative activity against human MCF7 cells under hypoxic condition; assay type: functional, cell-based; procedure, shortened: as §1
[3] = tested on: MDA-MB-231; assay: Antiproliferative activity against human MDA-MB-231 cells under hypoxic condition; assay type: functional, cell-based; procedure, shortened: as §1
[4] = tested on: T47D; assay: Antiproliferative activity against human T47D cells under hypoxic condition; assay type: functional, cell-based; procedure, shortened: as §1
[5] = tested on: DU-145; assay: Antiproliferative activity against human DU145 cells under hypoxic condition; assay type: functional, cell-based; procedure, shortened: as §1
[6] = tested on: DU-145; assay: Antiproliferative activity against human DU145 cells under normoxic condition; assay type: functional, cell-based; procedure, shortened: as §1
[7] = tested on: PC-3; assay: Antiproliferative activity against human PC3 cells under normoxic condition; assay type: functional, cell-based; procedure, shortened: as §1
[8] = tested on: MCF7; assay: Antiproliferative activity against human MCF7 cells under normoxic condition; assay type: functional, cell-based; procedure, shortened: as §1
[9] = tested on: MDA-MB-231; assay: Antiproliferative activity against human MDA-MB-231 cells under normoxic condition; assay type: functional, cell-based; procedure, shortened: as §1
[10] = tested on: T47D; assay: Antiproliferative activity against human T47D cells under normoxic condition; assay type: functional, cell-based; procedure, shortened: as §1
[11] = organism: Homo sapiens; assay: Inhibition of hypoxia-induced HIF1 activation at 12. 7 uM
Procedure, shortened: (§2)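 HIF-1 activity was read in transfected cells by a luciferase reporter after a 16 h compound exposure under hypoxia (1% O2:5% CO2:94% N2). Normoxic (5% CO2:95% air) and hypoxia-mimetic (10 µM 1,10-phenanthroline) conditions were run alongside.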

[12] = tested on: T47D; assay: Antiproliferative activity against T47D cells at 12. 7 uM; assay type: functional, Homo sapiens
[13] = tested on: T47D; assay: Antiproliferative activity against T47D cells after 16 hrs at 12. 7 uM; assay type: functional, Homo sapiens
[14] = organism: Homo sapiens; assay: Inhibition of hypoxia induced HIF-1 activation at 1.27 uM; procedure, shortened: as §2
[15] = tested on: T47D; assay: Antiproliferative activity against T47D cells at 1.27 uM; assay type: functional, cell-based; conditions: Homo sapiens
[16] = tested on: MDA-MB-231; assay: Antiproliferative activity against human MDA-MB-231 cells at 0.3 uM; assay type: functional, cell-based; procedure, shortened: as §1

| Structure (SMILES) | IC50 [1] [µM] | IC50 [2] [µM] | IC50 [3] [µM] | IC50 [4] [µM] | IC50 [5] [µM] | IC50 [6] [µM] | IC50 [7] [µM] | IC50 [8] [µM] | IC50 [9] [µM] | IC50 [10] [µM] | inhibition [11] [%] | Activity [12] | Activity [13] [%] | Activity [14] | Activity [15] | Activity [16] |
| --- | --- | --- | --- | --- | --- | --- | --- | --- | --- | --- | --- | --- | --- | --- | --- | --- |
| C=C1CCCC(C)(C)C1CCC(C)CCC[C@@]1(C)CC[C@H]([C@H](C)C(=O)OC)OO1 (relative stereo) [DIACARNOXIDE A] | > 30 | > 30 | 17.8 | 26.9 | > 30 | > 30 | > 30 | > 30 | 17.8 | 14.7 | < 30 | <=30% |  |  |  |  |
| COC(=O)[C@@H](C)[C@H]1CC[C@](C)(CCC/C(C)=C/CC2C(C)=CCCC2(C)C)OO1 (relative stereo) [DIACARNOXIDE D] |  |  |  |  |  |  |  |  |  |  | < 30 | <=30% |  |  |  |  |
| C=C1CCCC(C)(C)C1CCC(C)CCC[C@@]1(C)CC[C@H]([C@H](C)C(=O)O)OO1 (relative stereo) [DIACARNOXIDE B] | 12.9 | 6.6 | 5.6 | 6 | 5.3 | 6.6 | 16.7 | 13.8 | 13.3 | 5.6 | 95 |  | 97 | inactive | inactive | Active |
| COC(=O)[C@@H](C)[C@H]1CC[C@](C)(CCCC(C)CCC2=C(C)CCCC2(C)C)OO1 (relative stereo) [DIACARNOXIDE C] |  |  |  |  |  |  |  |  |  |  | < 30 | <=30% |  |  |  |  |
